Experimental data from PubChem BioAssay AID1296 (Columbia University Molecular Screening Center, 2008).
Screen size: about 130,000 compounds; about 1,000 (0.77%) were called active. Not shown: some 1% with an inconclusive outcome.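 The calls were made as follows: active = activation at 2 µM above a set limit, confirmed on inspection of the cell images; inconclusive = above the set limit but not confirmed on image inspection; inactive = the rest.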 What follows is part of a selection rich in actives, with near analogues and random picks from the rest.

Assay: activators of insulin promoter-driven GFP, primary screen, imaging, TRM-6 cells (human fetal islet line), eGFP reporter, cell count (AID 1296;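 as to activation: share of cells whose green reporter signal exceeds an intensity cutoff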;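 as to normalized cell count: cells counted after 48 h compound exposure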)
Conditions: at 2 µM; activation: stronger effect = higher value, plate-scaled: unstimulated 0, stimulated control 100; normalized cell count: measured here: cell count (toxicity)
Summary of the method: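 Assay system: TRM-6 insulin promoter–eGFP reporter cells / Input: 1,000 cells per well / Medium: Low-glucose (5.5 mM) medium with tamoxifen / Also added: tamoxifen inducer, 0.75 µM, in seeding medium / Timing: overnight tamoxifen, then two-day compound incubation at 37 °C / Signal: automated fluorescence imaging of paraformaldehyde-fixed, Hoechst-counterstained cells, green channel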

| Compound | activation | normalized cell count [%] |
| --- | --- | --- |
| Cc1c(C(=O)N2CCOCC2)[nH]c2ccc(OCc3ccccc3)cc12 | 104% (active) | 126 |
| Cc1[nH]c2ccccc2c1SCC(=O)Nc1nccs1 | 5.56% (inactive) | 140 |
| CC(NC(=O)Nc1ccc2c(c1)OCO2)c1ccncc1 (stereo unspecified) | -5.26% (inactive) | 112 |
| CC1(C)CC(=O)C(N=Nc2ccc(S(=O)(=O)N3CCCCCC3)cc2)=C(O)C1 | 0% (inactive) | 78.9 |
| COC(=O)c1ccc(COC(=O)c2c(C)nn(Cc3ccccc3Cl)c2Cl)o1 | 5.26% (inactive) | 164 |
| Cc1cccc(C(=O)Nc2ccc(CC(=O)O)cc2)c1 | 226% (inactive) | 56.2 |
| Cc1ccc2c(NC(=O)C3CC3)cccc2n1 | 140% (active) | 109 |
| Cc1ccc2cc3cc(C(=O)N4CCCCCC4)oc3nc2c1 | 183% (active) | 233 |
| CCN1CCN(C(C(=O)NC2CCCC2)c2cc3c(cc2[N+](=O)[O-])OCO3)CC1 (stereo unspecified) | 6.67% (inactive) | 84.9 |
| O=C(Nc1ccccc1)N1CCN(Cc2ccccc2)CC1 | 4.22% (inactive) | 57.8 |
| Cc1cccc(C(=O)Nc2ccc(C(=O)/C=C/c3cccs3)cc2)c1 | 9.3% (inactive) | 81.7 |
| Cc1ccc(C(=O)N/C(=C\c2cccs2)C(=O)NCCc2ccccn2)cc1C | 392% (active) | 87.4 |
| COc1cc(/C=N/NC(=O)c2cc(C)n(-c3ccc(F)cc3)c2C)cc(OC)c1O | 129% (inactive) | 121 |
| C/C(=N\NC(=O)c1ccc(NS(=O)(=O)c2cccs2)cc1)c1ccc2ccccc2c1 | 157% (inactive) | 72.7 |
| Cc1nn(-c2ccccc2)c(C)c1/C=C/C(=O)OC(C)C(N)=O (stereo unspecified) | -68.8% (inactive) | 181 |
| CCN(CC)C(=O)CSc1ncnc2c1cnn2-c1ccccc1 | 392% (inactive) | 43.6 |
| COc1ccc(N2CCN(C(=O)COc3ccc4c(C)cc(=O)oc4c3)CC2)cc1 | -8.33% (inactive) | 132 |
| Cc1ccc(S(=O)(=O)NC(=O)COc2ccccc2C)cc1 | -81.2% (inactive) | 150 |
| Cc1ccc(C(=O)CSc2nc3ccccc3c(=O)n2N)o1 | -5.26% (inactive) | 137 |
| Cc1cccc(CSc2nnc(Cn3c(=O)sc4ccccc43)n2C)c1 | -50% (inactive) | 79.6 |
| Cc1nn(Cc2ccc(C(=O)N3N=C(C(F)F)CC3(O)C(F)F)cc2)c(C)c1[N+](=O)[O-] (stereo unspecified) | 4.44% (inactive) | 126 |
| COc1cc(NC(=O)Nc2ccc(C)cc2)cc([N+](=O)[O-])c1 | -6.45% (inactive) | 133 |

| Compound | activation | normalized cell count [%] |
| --- | --- | --- |
| Clc1ccc(-c2nnc(-c3ccccc3)nc2N2CCSCC2)cc1 | -5.41% (inactive) | 97.6 |
| O=C(Nc1ccc(S(=O)(=O)N2CCc3ccccc3C2)cc1)c1ccccc1 | 407% (active) | 116 |
| CC(C)CNC(=S)Nc1ccc(F)cc1 | -6.9% (inactive) | 136 |
| CC(C)CCC(C)NC(=O)c1ccc2nccnc2c1 (stereo unspecified) | 6.67% (inactive) | 43.3 |
| O=C(CSc1nnc(-c2ccoc2)o1)N1CCOCC1 | -9.09% (inactive) | 105 |
| Cc1nc2scc(-c3cccs3)c2c(=O)n1N | -9.8% (inactive) | 105 |
| O=C(COc1ccccc1)N1CCc2ccccc2C1 | 3.45% (inactive) | 131 |
| C=CCOc1c(Br)cc(/C=N\n2nnnc2N)cc1OC | 0% (inactive) | 53.2 |
| COC(=O)c1ccc(NC(=O)CSc2nnc(CNc3ccc(OC)cc3)n2C)cc1 | 0% (inactive) | 125 |
| CC(=O)NCCC(=O)Nc1nc(C)c(Cc2ccc3c(c2)OCO3)s1 | 0% (inactive) | 42.1 |
| O=C(CSc1ncnc2scc(-c3ccccc3)c12)NCc1ccc2c(c1)OCO2 | 0% (inactive) | 109 |
| Cc1ccc(OC(=O)c2cc3ccccc3o2)cc1 | 79.3% (active) | 174 |
| Cc1nnc(SCC(=O)N2CCOCC2)[nH]c1=O | 0% (inactive) | 145 |
| O=C1OC(NC(=O)c2ccccc2)C(N2CCOCC2)=C1Cl (stereo unspecified) | 162% (active) | 118 |
| CC(C)(C)NCCCOc1ccc(Cl)cc1C(C)(C)C | 108% (inactive) | 74 |
| Cc1nc2ccc(C(=O)N3CCSCC3)cc2s1 | 6.06% (inactive) | 60.2 |
| CCOc1ccc(S(=O)(=O)Nc2ccncc2)c(C)c1C | -72.7% (inactive) | 133 |
| CCCC(=O)NC(Nc1ccccc1OC)C(Cl)(Cl)Cl (stereo unspecified) | -4.35% (inactive) | 88 |
| CCCC(=O)C1CCN(Cc2ccccc2)CC1 | 0% (inactive) | 122 |
| CCOc1cc(/C=C2/C(=N)N3OC(C)=CC3=NC2=O)ccc1OC | 6.67% (inactive) | 55.1 |
| Cc1cccc(N(C(=O)Cc2cccs2)C(C(=O)NCc2ccco2)c2ccncc2)c1 (stereo unspecified) | 107% (inactive) | 58.7 |
| Cc1ccc(C(=O)N/C(=C/c2cccs2)C(=O)N2CCCCC2)cc1 | 0% (inactive) | 111 |

| Compound | activation | normalized cell count [%] |
| --- | --- | --- |
| CCCn1nnnc1NC(=O)COc1ccc(Cl)cc1C | 9.09% (inactive) | 95.5 |
| CC1(C)CC(=O)c2cnc3nc4ccccc4n3c2C1 | -76.2% (inactive) | 56.3 |
| CCN1/C(=C/c2ccc3ccc(C)cc3[n+]2CC)Sc2ccccc21 | 567% (active) | 10.5 |
| CCC(=O)/C(=C(/O)c1ccccc1)c1nc2ccccc2[nH]1 | 0% (inactive) | 134 |
| CCN(CC)CCn1c(/N=C/c2cc(Br)ccc2O)nc2ccccc21 | 149% (inactive) | 133 |
| O=C(c1ccccc1)c1ccc2nc(N3CCCCC3)c3nncn3c2c1 | 320% (active) | 70 |
| COc1ccc(OCC(=O)N2CCN(C(=O)c3cccs3)CC2)cc1 | 9.09% (inactive) | 125 |
| CC(Sc1nncn1C)C(=O)Nc1cc(C(F)(F)F)ccc1N1CCOCC1 (stereo unspecified) | 0% (inactive) | 135 |
| CCC(C)NC(=O)c1nn(C)c(=O)c2ccccc12 (stereo unspecified) | -5.56% (inactive) | 169 |
| CCN(CCO)C(=S)Nc1cc(C(=O)OC)ccc1C(=O)OC | 3.45% (inactive) | 127 |
| Cc1cc(C(=O)OCC(=O)Nc2nnc(C(C)C)s2)c2ccccc2n1 | 0% (inactive) | 93.8 |
| COc1cc(/C=C/C(=O)OCC(=O)Nc2cccc(Oc3ccccc3)c2)ccc1O | 3.57% (inactive) | 105 |
| C=CCN(c1ccc(C(=O)Nc2cc(C)cc(C)c2)cc1)S(C)(=O)=O | 8.11% (inactive) | 119 |
| CCOc1ccc(NC(=S)NC(=O)/C=C/c2ccc(OC)cc2)c([N+](=O)[O-])c1 | 8.82% (inactive) | 139 |
| CN1/C(=C\C=C2\N=C(c3ccc(F)cc3)OC2=O)C(C)(C)c2ccccc21 | 121% (active) | 53.1 |
| Cc1nc2ccccc2cc1C(=O)N/N=C/c1ccc([N+](=O)[O-])cc1 | -75% (inactive) | 81 |
| COc1ccc(CC(=O)NCc2nnc(SCC(=O)Nc3nccs3)n2C)cc1 | 330% (active) | 83.7 |
| Cc1ccc(NC(=O)c2ccn(C(=O)Nc3ccccc3)n2)c(C)c1 | 0% (inactive) | 123 |
| Cc1nn(C)c(Oc2ccccc2)c1[N+](=O)[O-] | 7.04% (inactive) | 55.2 |
| NC(=O)c1ccc(CN2CCC(Cc3ccccc3)CC2)cc1 | 347% (active) | 40.1 |
| O=C(CN(c1ccccc1)S(=O)(=O)c1ccc(Cl)cc1)Nc1ccccc1C(=O)N1CCCC1 | 93.5% (active) | 74.8 |
| Cn1cc(/C=C/c2nc3ccccc3c(=O)n2-c2cccc([N+](=O)[O-])c2)c2ccccc21 | -9.09% (inactive) | 111 |

| Compound | activation | normalized cell count [%] |
| --- | --- | --- |
| COc1ccc(CC(=O)NCc2nnc(SCC(=O)Nc3ncc(C)s3)n2C)cc1 | -5.56% (inactive) | 192 |
| O=C(CN1CCOCC1)N1CCCc2c1c(=O)oc1ccc(OCc3ccccc3)cc21 | 21.5% (inactive) | 118 |
| CCCC(=O)Nc1ccc(C(=O)NCCCn2ccnc2)cc1 | 456% (active) | 48.4 |
| N#C/C(=C\C1=C(N2CCOCC2)C(=C\c2ccccc2)/CC1)C(=O)Nc1ccccc1F | 525% [fluoresces] (active) | 109 |
| CCCOCC(O)CC(CC)C(=O)NNC(=S)Nc1ccccc1 (stereo unspecified) | 0% (inactive) | 106 |
| CN(CC(=O)NC1CCCC1)S(=O)(=O)c1cnc[nH]1 | -7.14% (inactive) | 85 |
| CCCc1nc2c([nH]1)C(c1cccnc1)C(C#N)=C(N)O2 (stereo unspecified) | -6.67% (inactive) | 147 |
| O=C(CN1C(=O)NC2(CCCCCC2)C1=O)NC1CC1 | 542% (active) | 78.5 |
| COc1ccc(-c2noc(-c3ccc(C)cc3)n2)cc1 | 1.41% (inactive) | 143 |
| COc1cccc(NC(=O)CN(C)C(C)C(=O)Nc2ccc(C#N)cc2)c1 (stereo unspecified) | 8.11% (inactive) | 96.1 |
| COC(=O)[C@H]1Cc2cnoc2C[C@]1(C)C(=O)O | 0% (inactive) | 176 |
| COc1ccc(C(=O)NC(=S)NNC(=O)CCc2ccccc2)cc1 | -3.57% (inactive) | 91.6 |
| Cc1nc(NC(=O)C2CCCCC2)sc1C | 0% (inactive) | 50 |
| COc1ccc(OC)c(CNC(=O)c2cc(=O)[nH]c3ccc(S(=O)(=O)N4CCCC4)cc23)c1 | 0% (inactive) | 73.7 |
| OCCNCCOc1ccc(Cl)c(Cl)c1 | -3.85% (inactive) | 86.5 |
| COC(=O)c1cc(C(=O)CSc2nc(C)cc(C)n2)ccc1O | -5.56% (inactive) | 111 |
| COCCNC(=S)c1ccc(OC)cc1 | 433% (active) | 62.5 |
| CSCCC(=O)N1CCCC(CNC(=O)c2ccccc2Cl)C1 (stereo unspecified) | 7.14% (inactive) | 83 |
| COC(=O)Nc1sc2nc(C)cc(C)c2c1-n1cccc1 | -3.7% (inactive) | 74.8 |
| O=C(Nc1ccccc1F)c1ccc(Cn2cc(Br)cn2)cc1 | 0% (inactive) | 118 |
| Cc1ccccc1NC(=O)C(C)c1ccc(-c2ccccc2)c(F)c1 (stereo unspecified) | -2.7% (inactive) | 168 |
| O=C(c1ccc(Cl)c([N+](=O)[O-])c1)N1CCN(c2ccccc2)CC1 | 4.35% (inactive) | 49.2 |
